Test [1] has as its target T1, Aminopeptidase N (Sus scrofa, UniProt P15145).
T1 sequence (P15145 whole entry): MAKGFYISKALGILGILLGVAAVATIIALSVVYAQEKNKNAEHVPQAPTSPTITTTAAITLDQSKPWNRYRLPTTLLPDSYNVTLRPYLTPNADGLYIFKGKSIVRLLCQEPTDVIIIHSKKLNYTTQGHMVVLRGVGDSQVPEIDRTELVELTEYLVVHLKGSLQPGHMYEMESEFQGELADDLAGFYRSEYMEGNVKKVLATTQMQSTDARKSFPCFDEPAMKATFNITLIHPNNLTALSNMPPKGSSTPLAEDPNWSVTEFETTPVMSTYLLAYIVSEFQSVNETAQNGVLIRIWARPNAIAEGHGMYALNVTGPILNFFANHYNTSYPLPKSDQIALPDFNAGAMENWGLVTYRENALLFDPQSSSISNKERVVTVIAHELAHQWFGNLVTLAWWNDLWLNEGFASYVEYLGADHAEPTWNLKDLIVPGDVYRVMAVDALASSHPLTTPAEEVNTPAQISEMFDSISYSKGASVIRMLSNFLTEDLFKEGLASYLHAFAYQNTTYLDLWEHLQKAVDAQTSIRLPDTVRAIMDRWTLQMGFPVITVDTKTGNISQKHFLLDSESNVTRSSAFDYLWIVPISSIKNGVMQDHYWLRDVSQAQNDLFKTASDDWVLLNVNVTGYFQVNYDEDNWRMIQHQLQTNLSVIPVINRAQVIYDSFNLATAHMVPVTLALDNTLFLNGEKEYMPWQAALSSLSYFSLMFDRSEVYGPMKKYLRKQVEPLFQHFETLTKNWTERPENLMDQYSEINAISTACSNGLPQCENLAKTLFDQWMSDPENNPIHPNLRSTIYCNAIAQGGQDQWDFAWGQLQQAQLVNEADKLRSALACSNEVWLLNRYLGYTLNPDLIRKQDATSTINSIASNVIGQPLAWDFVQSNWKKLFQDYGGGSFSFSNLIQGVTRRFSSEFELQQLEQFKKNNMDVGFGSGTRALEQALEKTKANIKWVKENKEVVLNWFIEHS
In words: Compound was evaluated for the inhibition of Aminopeptidase M (AP-M) and the inhibition constant was determined after preincubating the enzyme and inhibitor. The method, boiled down: (§1)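 Initial rates came from reactions started by adding enzyme to substrate plus inhibitor. Final steady-state rates came after 15-20 min enzyme-inhibitor preincubation, with substrate added to start. Reaction velocities were analysed by Lineweaver-Burk plots.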

In test [2] the target is Cytosol aminopeptidase (Sus scrofa) (UniProt P28839). The test can be described thus: Compound was evaluated for the inhibition of Leucine aminopeptidase from porcine kidney and the inhibition constant (Ka) was determined which is the apparent Km in the presence of tripeptide after preincubating the enzyme and inhibitor.
Test [3] deals with T1, Aminopeptidase N. The test can be described thus: Compound was evaluated for the inhibition of Aminopeptidase M (AP-M) from porcine kidney and the inhibition constant was determined after preincubating the enzyme and inhibitor. The method in brief:
as §1

Test [4] deals with T1, Aminopeptidase N. The test can be described thus: Effect of inhibitor structure on the slow binding inhibition of Aminopeptidase M from porcine kidney was determined and Ki was reported which is obtained by the equation Ki[k4/(k3 + k4)]. The method in brief:
as §1

Test [5] addresses T1, Aminopeptidase N. The test can be described thus: Effect of inhibitor structure on the slow binding inhibition of Aminopeptidase M from porcine kidney was determined and the Ki was reported which is = k2/k1. The method, boiled down:
as §1

Test [6] deals with T1, Aminopeptidase N. In words: Effect of inhibitor structure on the slow binding inhibition of aminopeptidase M was determined and the Ki was reported which is = k2/k1. The method, boiled down:
as §1

In test [7] the target is T1, Aminopeptidase N. The test can be described thus: Effect of inhibitor structure on the slow binding inhibition of aminopeptidase M was determined and Ki* was reported which is obtained by the equation Ki[k4/(k3 + k4)]. The method, boiled down:
as §1

Square brackets hold non-standard residues; d marks the D form. Peptide text beside a SMILES is read from it. Sta = CC(C)C[C@H](N)[C@@H](O)CC(=O)O

Sequence of Cytosol aminopeptidase (Sus scrofa) (P28839 whole entry, looked up): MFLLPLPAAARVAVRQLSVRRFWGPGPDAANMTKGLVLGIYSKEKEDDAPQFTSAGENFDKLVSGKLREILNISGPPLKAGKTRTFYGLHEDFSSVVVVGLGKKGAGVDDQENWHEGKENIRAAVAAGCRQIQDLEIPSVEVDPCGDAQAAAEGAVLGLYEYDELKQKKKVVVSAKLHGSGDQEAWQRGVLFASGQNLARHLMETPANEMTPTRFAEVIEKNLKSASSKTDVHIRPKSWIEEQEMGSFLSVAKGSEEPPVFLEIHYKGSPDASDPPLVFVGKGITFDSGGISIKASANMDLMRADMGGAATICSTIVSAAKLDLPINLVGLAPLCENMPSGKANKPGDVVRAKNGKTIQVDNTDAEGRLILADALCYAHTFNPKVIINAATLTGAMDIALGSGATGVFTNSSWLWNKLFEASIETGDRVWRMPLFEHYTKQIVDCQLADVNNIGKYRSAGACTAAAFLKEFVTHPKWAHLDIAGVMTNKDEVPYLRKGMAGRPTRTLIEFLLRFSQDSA

In turn, `CC(C)C[C@@H](N)CC(=O)N[C@H](C(=O)N[C@H](C(=O)N[C@@H](CC(=O)O)C(=O)O)C(C)C)C(C)C` showed a Ki at Aminopeptidase N [1] of 25 µM.
As to `CC(C)C[C@H](N)[C@@H](O)CC(=O)N[C@H](C(=O)N[C@H](C(=O)N[C@@H](CC(=O)O)C(=O)O)C(C)C)C(C)C` (H-[Sta]VVD-OH), in test [2], the Ka turned out to be 0.0057.
`CC(C)C[C@H](NC(=O)[C@@H](O)[C@H](N)CC(C)C)C(=O)O` yielded a Ki at Aminopeptidase N [1] of 11.8 µM.
With `CC(C)CCNC(=O)[C@H](O)[C@@H](N)Cc1ccccc1`, the Ki was determined as 16.3 µM on Aminopeptidase N [3], 16 µM on Aminopeptidase N [4] and 16 µM at Aminopeptidase N [5].
`CC(C)CCNC(=O)[C@@H](NC(=O)[C@@H](NC(=O)C[C@H](O)[C@@H](N)CC(C)C)C(C)C)C(C)C` yielded a Ki at Aminopeptidase N [3] of 1000 µM.
`CC(C)CC(N)C(O)C(=O)NC(C(=O)NC(CC(=O)O)C(=O)O)C(C)C` (stereo unspecified): the inhibition constant (Ki) came to 40 µM at Aminopeptidase N [6], 0.9 µM at Aminopeptidase N [7] and 0.94 µM on Aminopeptidase N [1].
Molecule `CC(C)CCNC(=O)[C@@H](NC(=O)[C@@H](NC(=O)[C@H](O)[C@@H](N)CC(C)C)C(C)C)C(C)C` had a Ki on Aminopeptidase N [1] of 0.18 µM.

The term Ki denotes the equilibrium dissociation constant of an inhibitor or competing ligand from its target.

For the origin of these results see ChEMBL document CHEMBL1122806 (J Med Chem, 1984).
